ChEMBL document CHEMBL4513216, “Probing the Open Global Health Chemical Diversity Library for Multistage-Active Starting Points for Next-Generation Antimalarials” (ACS Infect Dis, 2020)

assay: Toxicity liver stage against HepG2, at 10uM; assay type: cell-based; design: test concentration 10 uM, cell line HepG2-A16-CD81EGFP; details: human, HepG2-A16-CD81EGFP cells; read-out: INHIBITION
Procedure, shortened: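 Uninfected HepG2-A16-CD81EGFP cells, 3 × 10^3 per well, 1536-well, plated on prespotted compound at 10 μM final, parasite-free screening media added to match infected plates; puromycin 10 μM positive, DMSO 0.5% negative; run in parallel with 48 h PbLuc assay at 37 °C, 5% CO2; viability by CellTiter-Glo luminescence, normalized to controls.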

Compound | cytotoxicity at 10 µM [%]
Cc1c(C)n2c(SCC(=O)N3CCCCC3)nnc2[nH]c1=O | 3.33
COc1ccc2nnc(CCC(=O)Nc3nc4c(s3)CCC4)n2n1 | -4.8
CC(=O)N1C[C@@H](F)[C@@H](OCc2nc3ccc(C#N)cc3[nH]2)C1 | -0.302
Cc1noc([C@@H]2C[C@H](NC(=O)Nc3cccc(F)c3)CN2C)n1 | -2.17
COc1cccc(CN2CCCCCC2c2sccc2C)c1O (stereo unspecified) | 7.18
COCCn1ccc2c(C(=O)NCC3CCCO3)cccc21 (stereo unspecified) | 1.53
CCCS(=O)(=O)c1ccc(N2CCC(Cc3ccccc3)CC2)nn1 | -7.91
COc1ccc(S(=O)(=O)NCCCc2ccc(N(C)C)cc2)cc1F | -2.59
COc1ccccc1C(=O)N1CC2(COC(C)(C)OC2)C1 | -6.4
CC(C)C(=O)N1CCC(C2C(=O)Nc3ccccc32)CC1 (stereo unspecified) | -1.54
CCN1C(=O)CCCC12CCCN(C(=O)c1occc1C)C2 (stereo unspecified) | 2.88
Cn1nnc2c1CCN(C(=O)CC1CC1)C2COCCN1CCCC1 (stereo unspecified) | 17.4
Cn1cnc2c1C(COCC1CC1)CN(C(=O)c1cccs1)C2 (stereo unspecified) | 7.63
CCc1nnc2sc(-c3cc(C(C)C)n[nH]3)nn12 | -7.37
O=c1c2cnc(N3CCCC3)nc2ccn1-c1cccc(C(F)(F)F)c1 | 16.9
COc1ccccc1-c1ccnc2nc(N3CCCCC3)[nH]c(=O)c12 | 7.36
O=C(CCc1nc2cccnc2[nH]1)NCc1cccnc1 | 7.72
Cn1nc(C(=O)NCc2cccs2)c2c1CCS(=O)(=O)C2 | -0.328
CCOc1ccc(N2CCCN=C2NC(=O)c2cccc(Cl)c2)cc1 | -10.1
O=C(Cn1cccn1)N1CCC(c2nnc(-c3ccsc3)o2)CC1 | 6.88
CS(=O)(=O)N1CCCCCC1c1cc(-c2ccc(F)cc2)no1 (stereo unspecified) | 2.97
CCC(=O)N1CCCCC1c1nc(O)c2c(n1)CN(S(=O)(=O)CC)CC2 (stereo unspecified) | 1.7
Cc1cnc(-c2nc(C3CCN(Cc4ccccc4O)CC3)no2)cn1 | 3.66

Compound | cytotoxicity at 10 µM [%]
CC(=O)N1CCN(c2cc(C)ncn2)CC(CO)C1 (stereo unspecified) | 2.94
CC(=O)Nc1nc(C2CCN(C(C)C)CC2)cs1 | -3.3
Cc1ccc(C(=O)N2CCC[C@@H]2Cn2nnc3c(O)nc(C)nc32)cc1 | -10.3
Cc1cc(-c2cc(F)ccc2C(=O)O)nc(C2CCCN(C)C2)n1 (stereo unspecified) | -11.4
Cc1cccc(CN2CCC(c3nnc(-c4scnc4C)o3)CC2)c1 | -3.8
CC(C)NC(=O)N1CCn2c(nnc2C2CCCN2)C1 (stereo unspecified) | -1.32
Cc1noc(CNc2cc3c(cc2Cl)OCCCO3)n1 | -1.49
Cc1cc(C)cc(NCCC(=O)NCc2cccnc2N(C)C)c1 | -0.211
Cc1nnc(CN2CCCC2c2ccc3c(c2)OCCO3)n1C (stereo unspecified) | -0.379
CC(C)N1CCC(NC(=O)c2cn(-c3ccc(F)cc3)nn2)C1 (stereo unspecified) | -5.05
O=C(NCCCC(=O)N1Cc2ccccc2C1)NCc1ccsc1 | -15
CCN(CC)S(=O)(=O)c1ccc(OC)c(NC(=O)CSC)c1 | -10
CCCN1CCCC1c1nc(Cc2ccc(F)cc2)no1 (stereo unspecified) | -2.74
Cc1nc(-c2ccco2)ccc1C(=O)NCCN1CCN(C)CC1 | 3.88
CC(C)(C)NC(=O)COc1ccc(Oc2ccccn2)cc1 | 7.32
CN(C)CCOc1ccc(CNC(=O)c2cccc3[nH]ncc23)cc1 | 7.99
CC(=O)Cn1cc(C#N)c(=O)c2cc(Br)ccc21 | -7.06
COC(C)c1nc(CN2CCNCC2)cs1 (stereo unspecified) | 4.68
CC(C)S(=O)(=O)NCC1CCCN(C(=O)c2ccc(F)cc2)C1 (stereo unspecified) | 4.68
CC1CCCN(C(=O)Nc2ccc(F)c(C(N)=O)c2)C1 (stereo unspecified) | -7.48
Cc1cc(N2CCCC2c2nnc3n2CCCCC3)nc(C)n1 (stereo unspecified) | 9.59
COc1ccc(C)cc1CN(Cc1ncc(C)o1)C1CCN(C)C1 (stereo unspecified) | -0.76
CS(=O)(=O)NC1CCN(CCc2ccccc2)CC1 | -1.76

Compound | cytotoxicity at 10 µM [%]
CCc1nsc(NC2CC(=O)N(C(C)(C)C)C2)n1 (stereo unspecified) | 5.6
CC(C)N(CC(N)=O)C(=O)CCC(=O)c1ccc(F)cc1F | 0.529
COCc1nc(C(=O)N2CCN(Cc3ccsc3)CC2)cs1 | -0.684
Cc1nc(CNC(=O)N2CCCC(c3ncc[nH]3)C2)sc1C (stereo unspecified) | -0.331
Cc1nc(C2CCCN(C(=O)CCCOc3cccc(F)c3)C2)no1 (stereo unspecified) | 9.91
Cc1ccc(-c2nc(CN3CCOC(c4ccccc4)C3)cs2)o1 (stereo unspecified) | -8.11
CN(CCCC#N)C1CCCN(Cc2noc(C3CC3)n2)C1 (stereo unspecified) | -14.5
CN1CCN(CCCNC(=O)c2cc(Cl)c3c(c2)OCO3)CC1 | -16.7
C[C@H]1CN(C(=O)c2cccnc2)C[C@@]12CCN(CCN1CCCC1)C2=O | -4.71
CC(C)SCCn1ccc2[nH]c(=O)c(C#N)cc2c1=O | 3.18
O=C1OC2(CCN(C(=O)C3NCCc4[nH]cnc43)CC2)c2ccccc21 (stereo unspecified) | -7.05
COc1cccc([C@H]2CN(C(=O)c3cc(C)on3)C[C@@H]2N)c1 | 3.14
Cc1nn(CCN2CCSCC2)cc1CNCc1ccccn1 | 2.28
CCOCc1nc2c(c(N(C)Cc3nonc3C)n1)CCNCC2 | 6.7
N#Cc1cccc(N2CCCC(CO)(Cc3ccccc3F)C2)n1 (stereo unspecified) | 1.54
CC(C)(CN1CCC(Cc2ccc(CO)cc2)C1)N1CCOCC1 (stereo unspecified) | -2.71
CCc1c(C)nn(CCNC(=O)c2csc(C)n2)c1C | -2.78
CN(C)S(=O)(=O)N1CCOCC1CC(=O)NCCOc1ccccc1 (stereo unspecified) | 2.38
CCc1nnc(CN(CC)C(=O)C2CC(=O)N(Cc3cccnc3)C2)o1 (stereo unspecified) | 2.3
Cc1cc(CC(C)NC(=O)c2cccc(CC3CCNCC3)c2)[nH]n1 (stereo unspecified) | 11.1
Cc1c(Cn2ccnc2-c2cc(CN(C)C)cs2)cnn1C | -0.309
COCCc1noc(CNC2CCSC2)n1 (stereo unspecified) | -15
Nc1nccc(N2CCC(Cc3ccccc3Cl)(C(=O)O)CC2)n1 | -21.8

Compound | cytotoxicity at 10 µM [%]
OCCOCCN1CCCC1c1nc2cc(F)ccc2[nH]1 (stereo unspecified) | -17.5
Cc1nc(CCN(C)C(=O)C2COc3ccccc3C2)no1 (stereo unspecified) | -19.7
CCCNC(=O)c1ccc(NC(=O)c2cccc(OCC)c2)cc1 | -10.5
Cc1csc(Nc2nccnc2C2CCCN2C(=O)C(C)C)n1 (stereo unspecified) | 1.3
Fc1ccc(-c2nc(CNC3CCc4ncnn4C3)co2)cc1 (stereo unspecified) | -4.2
CC(C)c1nc(CN2CCCCC2Cn2cncn2)cs1 (stereo unspecified) | -5.06
Cc1ccc(C(=O)Nc2nc(C)no2)cc1 | -1.81
CC(C)c1nn(C)c(N(C)C)c1CNCc1ccc(CO)c(F)c1 | -5.4
CNC(=O)NC(=O)CCN1CCN(c2ccc(C(=O)OC)cc2)CC1C (stereo unspecified) | -17.8
Clc1ccc(CN2CCCC2Cn2cncn2)c2ncccc12 (stereo unspecified) | -9.66
Cc1[nH]ncc1C(=O)N1CCCC(c2ccn[nH]2)C1 (stereo unspecified) | 0.23
Cn1cnc2c1CCN(Cc1csc(-c3ccccc3)n1)C2 | -1.04
Cn1cc(Cl)cc1C(=O)N1CCN(CCc2cccs2)CC1 | -11.8
CC(C(=O)N1CCN(Cc2ccc(C#N)cc2)CC1)n1ccnc1 (stereo unspecified) | -9.71
Cn1ccnc1CN1CCN(CCOc2cccc(C#N)c2)CC1 | -18
CN(CC(=O)N1CCCCC1Cn1cccn1)Cc1ccccc1 (stereo unspecified) | -3.99
c1ncn(CC2CCCN2Cc2csc(C3CCCCC3)n2)n1 (stereo unspecified) | 1.77
O=C1C(NS(=O)(=O)c2ccc(F)cc2)CCN1Cc1ccccc1 (stereo unspecified) | -3.48
CC(Cn1cccn1)NC(=O)NCc1ccnc(OC2CCCC2)c1 (stereo unspecified) | -4.59
CCC(C)NC(=O)c1cc(Br)c2c(c1)OCCO2 (stereo unspecified) | -14.3
O=C(CN1CCOC(CNc2cccnn2)C1)NCc1ccccn1 (stereo unspecified) | -0.945
Cc1cnn(CC2CCCN2Cc2noc(-c3ccccc3)n2)c1 (stereo unspecified) | 0.441
COc1ccc(COCC(O)CNC(=O)c2cccc(OC)c2)cc1 (stereo unspecified) | -9.05

Compound | cytotoxicity at 10 µM [%]
CNC(=O)C1CCN(C(=O)NCCc2ccc(Cl)s2)CC1 | -12.3
O=C(O)c1cc(S(=O)(=O)Nc2ccc(F)cc2Cl)cc2c1OCCO2 | -8.12
CCc1cccc(N2CCC(NC(=O)c3ccncc3)CC2)c1 | -13.9
COc1cc(CNCC2CNc3ccnn3C2)ccn1 (stereo unspecified) | -0.65
CN(CC(=O)N1CCCC1c1noc(C2CC2)n1)Cc1ccccc1 (stereo unspecified) | -5.09
Cc1ccccc1CC(=O)N(C)C1CCCC1 | 6.33
COc1ccc(Br)c(C(=O)N2CCC(c3n[nH]c(C4CC4)n3)CC2)c1 | -1.44
CCn1cnnc1CNC(=O)N1CCN(Cc2ccccc2)CC1 | -1.3
COc1c(C2CCCN2C(=O)c2cccc(C(N)=O)c2)c(C)nn1C (stereo unspecified) | 0.192
Cc1cc(CN2CCN(C(=O)c3sccc3C(C)C)CC2)no1 | -0.962
CN(C)S(=O)(=O)N1C[C@@H]2CN(Cc3ccoc3)CCO[C@@H]2C1 | 12.2
O=C(C1=CCCC1)N1CCC[C@]2(C[C@@H](Oc3ncccc3F)CO2)C1 | -15.5
Cc1cccc(CN2C[C@@H]3CN(C(=O)c4ccco4)C[C@@H]3C2=O)n1 | -0.42
Cc1cccc(CN2C[C@@H]3CN(C(=O)c4ccsc4)C[C@@H]3C2=O)n1 | 5.86
CC(=O)N1CC(=O)N(c2cnn(C)c2)CC12CCN(Cc1ccsc1)C2 (stereo unspecified) | -17.6
C[C@@H]1CN(Cc2ccoc2)C[C@]12CCN(CC(=O)N(C)C)C2=O | 2.11
CC(=O)N1[C@H](CN(C)C)C[C@@H]2CN(C(=O)c3cncc(C)c3)CC[C@@H]21 | 3.76
CS(=O)(=O)N1CCO[C@@H]2CCN(Cc3ccncc3)CC[C@H]21 | 1.15
COc1cc(N2CCO[C@H]3[C@@H](Oc4cccnc4)CC[C@@H]32)ncn1 | -3.33
